A selection: hits, their analogues and other compounds. The true share with any hit is near 2.6%.
iPSC survival up – enhancers of single-cell hiPSC survival, primary screen, ATPlite luminescence | 100% = ROCK inhibitor wells, 0% = DMSO | survival enhancement, % at 20 µM | 0.044% of 360,000 active | AID 602274, 2012; in the data active = survival enhancement above about 18%;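 note: cells exposed to compounds for 16 hours before the ATP read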
MC4R ag barr – MC4R agonists recruiting beta-arrestin, primary screen, cell-based, luminescence, agonist arm of biased-ligand search | activation, % at 8.9 µM | AID 540308, 2011 | U2OS MC4R beta-arrestin complementation; percent of melanotan II response, DMSO zero | Melanocortin receptor 4 (Homo sapiens), P32245 | 0.98% of 360,000 active;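 active = activation above a per-plate cutoff, the mean activation of sample wells on that plate plus 3 SD, cut at about 8% in these data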
Tb MetRS inh – T. brucei MetRS inhibitors, primary screen, biochemical, luminescence; methionyl-tRNA synthetase (Trypanosoma brucei brucei); purified T. brucei MetRS, ATP depletion, Kinase-Glo luminescence; inhibition, % at 11.9 µM; 0.4% of 360,000 active; AID 624268, 2012;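 active = inhibition above a per-plate cutoff of the control wells' mean inhibition plus 3 SD, cut at about 5.5% in these data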;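 note: 0% = DMSO wells median and 100% = median of wells with control inhibitor compound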
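technique = Kinase-Glo luminescence, ATP depletion format | system = purified MetRS (methionyl-tRNA synthetase) enzyme from Trypanosoma brucei | timing = 15 min preincubation, 2 h reaction, all 25 °C | evaluation = percent inhibition versus plate control medians | dosing = single dose, 11.9 µM final nominal, 0.9% final DMSO | also added = substrates ATP, L-methionine and bulk Escherichia coli tRNA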
Granule exo inh – LAMP-1 surface exposure blockers, TALL-104 cells – cell-based, flow cytometry, MLPCN library, primary screen. TALL-104 LAMP-1 surface exposure; cells stimulated with thapsigargin and PMA. inhibition, % at 10 µM. 0.66% of 360,000 active. AID 651702, 2012;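 active = inhibition above about 55%, limit read from the data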
MC4R antagonist – MC4R antagonists of cAMP signaling, primary screen, cell-based, TR-FRET, antagonist arm of biased-ligand search; 0.48% of 360,000 active; MC4R-expressing cells, MTII-stimulated cAMP, LANCE TR-FRET; AID 540295, 2011; Melanocortin receptor 4 (Homo sapiens), P32245; inhibition, % at 6.5 µM;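 active = inhibition above its plate's cutoff, the mean of tested wells on that plate plus 3 SD, cut at about 29% in these data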;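 note: 0% = Melanotan II alone and 100% = Melanotan II plus saturating MCL0020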
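Assay system: U2OS cells stably expressing human melanocortin 4 receptor (MC4R) / Dosing: 6.5 µM / Timing: compound 30 min, challenge 1 h, detection 1 h / Measured by: Eu-cAMP/anti-cAMP TR-FRET, emission 671 nm / Replicates: singlicate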
ABCB6 inh 2 – ABCB6 transporter inhibitors, primary screen, K562-ABCB6 cells, flow cytometry, MLPCN library. ATP-binding cassette sub-family B member 6 (Homo sapiens), Q9NP58. K562-ABCB6 porphyrin accumulation, 1 h; stronger effect = lower value. fluorescence ratio to DMSO, % at 10 µM. 0.19% of 360,000 active;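 active = fluorescence ratio to DMSO below 75%, the collection mean minus 3 SD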;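 note: signal is porphyrin accumulated inside mitochondria; 100% equals median channel fluorescence of DMSO control wells; lower ratio means ABCB6 inhibition with less porphyrin fluorescence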
Target sequence (Q9NP58 whole entry, looked up): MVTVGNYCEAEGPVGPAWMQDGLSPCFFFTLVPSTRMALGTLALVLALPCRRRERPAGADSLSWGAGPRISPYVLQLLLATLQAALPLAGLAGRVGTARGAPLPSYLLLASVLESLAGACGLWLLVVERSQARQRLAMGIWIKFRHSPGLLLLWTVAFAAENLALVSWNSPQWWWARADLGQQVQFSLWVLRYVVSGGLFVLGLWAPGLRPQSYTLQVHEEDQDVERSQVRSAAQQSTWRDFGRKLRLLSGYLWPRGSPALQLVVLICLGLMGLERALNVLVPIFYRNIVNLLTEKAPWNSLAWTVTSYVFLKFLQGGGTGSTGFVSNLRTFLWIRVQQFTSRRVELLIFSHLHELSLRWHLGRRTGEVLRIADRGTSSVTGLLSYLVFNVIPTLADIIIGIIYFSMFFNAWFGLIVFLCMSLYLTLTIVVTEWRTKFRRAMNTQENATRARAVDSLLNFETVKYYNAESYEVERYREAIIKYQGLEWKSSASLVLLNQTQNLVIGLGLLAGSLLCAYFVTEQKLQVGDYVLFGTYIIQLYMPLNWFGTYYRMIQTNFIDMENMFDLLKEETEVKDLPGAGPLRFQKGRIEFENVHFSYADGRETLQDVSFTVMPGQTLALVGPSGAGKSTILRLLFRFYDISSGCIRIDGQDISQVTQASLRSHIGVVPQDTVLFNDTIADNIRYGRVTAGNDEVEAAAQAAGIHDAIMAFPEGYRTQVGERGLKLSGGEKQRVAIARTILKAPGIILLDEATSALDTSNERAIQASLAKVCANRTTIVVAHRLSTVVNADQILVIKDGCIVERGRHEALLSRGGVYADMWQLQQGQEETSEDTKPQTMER
ABCB6 inh CP1 – ABCB6 transporter inhibitors, confirmation, K562-ABCB6 cells, flow cytometry, cherry pick 1. shares compounds with ABCB6 inh 2. K562-ABCB6 porphyrin accumulation, 1 h; stronger effect = lower value. ratio response (% of DMSO), % at 10 µM. 700 tested, under 10 active. AID 602430, 2012;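 active = repeat-averaged ratio response below 75% of DMSO, the collection mean minus 3 SD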;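 note: median porphyrin fluorescence at 575 nm with 488 nm excitation from mitochondria; lower ratio means less porphyrin signal so ABCB6 inhibition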
Active calls of the source: *; i = inactive; · = no result shown.

SMILES	iPSC survival up	MC4R ag barr	Tb MetRS inh	Granule exo inh	MC4R antagonist	ABCB6 inh 2	ABCB6 inh CP1
CCOC(=O)C1CCN(S(=O)(=O)c2ccc(C(=O)OC)cc2)CC1	5	0	0	-2	13	98	97
COc1ccc(-c2cnn3c(N)c(S(=O)(=O)C(C)(C)C)cnc23)cc1	-1	-1	0	2	1	68*	97
Cc1ccc(S(=O)(=O)c2cc3c(=O)n4cccc(C)c4nc3n(C3CCCCC3)c2=N)cc1	0	-2	0	8	7	90	·
CN(C)c1ccc(C=c2c3ccccc3n3c2cc(-c2ccc(Cl)cc2)[n+]3C)cc1	-2	2	0	35	9	i	·
CC1(C)Oc2ccc(NC(=O)c3ccco3)cc2O1	-6	2	0	6	9	102	·
Cc1cccc(S(=O)(=O)NC(=O)C2(C)CCN2C(=O)Cc2ccc(Cl)cc2Cl)c1 (centres undefined)	4	0	0	-1	-1	104	101
O=C(Nc1nnc(-c2ccccc2)o1)c1cc(Cl)sc1Cl	-1	-1	1	9	-6	69*	98
COc1cc(/C=C2/C(=N)N3C(=NC2=O)SN=C3S(C)(=O)=O)ccc1OS(=O)(=O)c1ccc(C)cc1	2	-3	0	0	12	111	·
OC(c1ccc(F)cc1)c1ncc(-c2ccccc2F)[nH]1 (centres undefined)	-1	-1	0	7	1	94	·
CSCCC(NC(N)=O)C(=O)N(C)CC(=O)Nc1cc(C)ccc1C (centres undefined)	-3	0	0	0	-3	69*	100
O=S(=O)(c1ccccc1)c1cc(O)ccc1O	0	0	-1	-2	14	94	·
COc1ccc(Cc2c(-c3ccc(F)cc3)nc3ccc(Cl)cn23)c(C)c1	1	·	0	-4	·	106	·
COC(=O)c1c(NC(=O)/C=C/C(=O)O)sc(C)c1-c1ccc(C)cc1	-2	-2	1	0	6	93	·
CC(C)(C)c1cc(NC(=O)COC(=O)c2ccc3c(=O)n4c(nc3c2)CCC4)n(-c2ccccc2)n1	-3	-2	-1	-1	10	69*	101
CCOC(=O)C1=C(C)NC(C)=C(C(=O)OCC)C1c1sccc1C	-2	2	-1	-1	-4	83	·
CC(=O)NC(Cc1c[nH]c2ccccc12)C(=O)N1CCc2ccccc2C1 (centres undefined)	-1	-3	0	4	-1	69*	98
O=C(c1ccc(COc2ccc(Cl)cc2)o1)N1N=C(C(F)F)CC1(O)C(F)F (centres undefined)	0	8.7*	-1	3	-5	95	101
COc1ccc(N(C(=O)C(C)C)S(=O)(=O)c2ccc(Cl)cc2)cc1	3	0	-1	4	1	48*	98
COC(=O)CCC(=O)Nc1cc(Cl)cc(Cl)c1	1	1	-1	2	-7	72*	100
COC(=O)c1ccc(NC(=O)CN2CCN(c3ccccn3)CC2)cc1	0	-1	0	-1	8	103	·
COc1ccc(-c2c(C(C)=O)c(C)nc3sc4c(c23)NC(c2ccccc2)NC4=O)cc1 (centres undefined)	3	-3	0	1	-21	102	·
COc1ccccc1C1C(C#N)=C(N)N(N(C)C)C2=C1C(=O)CC(C)(C)C2 (centres undefined)	0	-2	-1	-7	6	51*	96
CCC(=O)Nc1ccc(N2CCN(C(=O)c3ccccc3C)CC2)cc1	1	0	-2	-3	5	65*	98
CCCNC(=O)COC(=O)c1ccccc1C(=O)c1ccc(Cl)c([N+](=O)[O-])c1	20*	2	0	9	22	57*	93
COc1ccc(CNC(=O)C23CN(Cc4ccccc4)CC2C(c2ccc([N+](=O)[O-])cc2)=NO3)cc1 (centres undefined)	1	-3	0	6	1	97	·
SMILES	iPSC survival up	MC4R ag barr	Tb MetRS inh	Granule exo inh	MC4R antagonist	ABCB6 inh 2	ABCB6 inh CP1
Cc1cc(C)nc(NS(=O)(=O)c2cccs2)c1	-3	-1	-1	-3	0	69*	97
Cc1cccn2c(=O)c3cc(S(=O)(=O)c4ccccc4)c(=N)n(Cc4ccco4)c3nc12	0	4	-2	4	1	66*	104
COc1ccc(C(=O)N2CCN=C2c2ccccc2)cc1OC	-1	-2	0	0	-2	73*	100
CCOc1cc(C(=O)NCc2ccc(-c3nc4ccccc4o3)cc2)cc(OCC)c1OCC	5	3	0	-1	-9	70*	98
CCCCOCCCNCc1cccn1CCN1CCOCC1	1	-1	-1	5	0	66*	100
CSc1ccc(CN(C)C(=O)C2CCN(C(=O)Nc3ccccc3)CC2)cc1	-2	0	-1	0	1	104	·
COC(=O)C1CCN(S(=O)(=O)c2ccc(Br)s2)CC1	0	0	0	4	-6	90	97
CCCCNC(=S)N(CCN(CC)CC)Cc1cc2cc3c(cc2[nH]c1=O)OCCO3	1	2	2	2	-3	97	·
Cc1cc(C)n(-c2ccc(Cl)c(C(=O)Nc3ccc(OC(F)(F)F)cc3)n2)n1	0	3	-1	-1	7	92	·
CC(=O)Nc1ccc(NC(=O)CC(NC(=O)c2ccccc2)c2ccccc2)cc1 (centres undefined)	-1	-1	-2	-4	-4	98	·
CCOC(=O)C1(CCOc2ccccc2)CCN(Cc2cccc(OCCO)c2)CC1	0	-1	-1	37	-4	96	·
NS(=O)(=O)c1ccc(CNC(=O)CCCSc2ccccc2)cc1	0	-2	-2	14	2	97	·
O=C(CSc1ccc2ccccc2c1Br)Nc1cccc(S(=O)(=O)NC2=NCCCCC2)c1	-2	-1	0	-1	1	67*	99

Compound activity deposited in PubChem BioAssay by several laboratories.
